Here are results for 16 molecules from ChEMBL document CHEMBL1142489, “Tetrahydrolipstatin analogues as modulators of endocannabinoid 2-arachidonoylglycerol metabolism” (J Med Chem, 2008).

A value given as a limit tells only on which side of the number the result lay.

A short description of test [1]: Selectivity ratio of IC50 for human recombinant DAGLalpha over IC50 for rat brain membrane FAAH.
The nature of test [2]: Inhibition of MAGL-mediated [14C]2-arachidonoyl glycerol hydrolysis to [3H]arachidonic acid in african green monkey COS cell cytosolic fraction by scintillation counting. Type of test: cell-based, Chlorocebus aethiops. The note with it: in the assay text read “[3H]2-arachidonoyl glycerol” for “[14C]2-arachidonoyl glycerol”. A digest of the protocol: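 The 10000g cytosolic fraction of COS-7 cells, taken as the MAGL source, was incubated with 2-[3H]arachidonoylglycerol (1.0 mCi/mmol, 25 µM) in 50 mM Tris-HCl, pH 7.0, for 20 min at 37 °C. Products were separated by TLC. [3H]arachidonic acid was quantified by scintillation counting as the measure of activity.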

A short description of test [3]: Selectivity ratio of IC50 for human recombinant DAGLalpha over IC50 for african green monkey MAGL.
Test [4] has as its target T1, Diacylglycerol lipase-alpha (Homo sapiens, UniProt Q9Y4D2).
T1 sequence (Q9Y4D2 whole entry): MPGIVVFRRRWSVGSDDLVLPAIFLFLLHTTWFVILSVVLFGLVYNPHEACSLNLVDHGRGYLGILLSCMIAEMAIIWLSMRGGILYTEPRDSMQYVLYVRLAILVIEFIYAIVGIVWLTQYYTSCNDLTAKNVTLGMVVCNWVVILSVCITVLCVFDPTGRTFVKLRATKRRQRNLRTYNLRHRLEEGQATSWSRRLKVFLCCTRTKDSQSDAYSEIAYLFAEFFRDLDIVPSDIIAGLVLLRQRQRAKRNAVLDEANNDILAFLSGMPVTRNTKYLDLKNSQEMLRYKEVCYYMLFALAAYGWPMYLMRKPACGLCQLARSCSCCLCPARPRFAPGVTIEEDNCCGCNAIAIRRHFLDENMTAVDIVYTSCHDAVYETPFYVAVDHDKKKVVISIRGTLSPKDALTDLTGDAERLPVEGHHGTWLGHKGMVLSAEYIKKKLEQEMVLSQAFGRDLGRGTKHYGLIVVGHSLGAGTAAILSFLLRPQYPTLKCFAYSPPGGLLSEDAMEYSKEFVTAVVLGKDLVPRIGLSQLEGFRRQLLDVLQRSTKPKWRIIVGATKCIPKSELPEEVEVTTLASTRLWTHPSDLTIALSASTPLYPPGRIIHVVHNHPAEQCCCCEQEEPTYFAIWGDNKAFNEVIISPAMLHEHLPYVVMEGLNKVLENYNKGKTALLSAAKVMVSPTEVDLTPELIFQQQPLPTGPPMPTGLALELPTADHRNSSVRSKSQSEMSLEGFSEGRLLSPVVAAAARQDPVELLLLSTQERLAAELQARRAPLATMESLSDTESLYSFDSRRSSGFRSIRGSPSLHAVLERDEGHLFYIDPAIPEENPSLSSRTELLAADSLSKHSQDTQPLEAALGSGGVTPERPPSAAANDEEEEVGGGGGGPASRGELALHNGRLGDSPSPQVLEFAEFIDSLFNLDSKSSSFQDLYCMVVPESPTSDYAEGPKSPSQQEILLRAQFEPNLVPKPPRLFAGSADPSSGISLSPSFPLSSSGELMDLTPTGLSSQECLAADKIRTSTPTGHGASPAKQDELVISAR
As to the kind of experiment: Inhibition of human recombinant DAGL-alpha-mediated sn-1-[14C]oleoyl-2-arachidonoyl-glycerol hydrolysis to 2-AG overexpressed in african green monkey COS7 cell membrane by scintillation counting. Type of test: cell membranes, COS-7.

Another test concerns the target Cannabinoid receptor 2 (Homo sapiens, UniProt P34972). The test is described as follows: Displacement of [3H]CP-55940 from human recombinant CB2 receptor expressed in HEK293 cells by scintillation counting. Type of test: cell-based.
Another test concerns the target Cannabinoid receptor 1 (Homo sapiens, UniProt P21554). As to the kind of experiment: Displacement of [3H]CP-55940 from human recombinant CB1 receptor expressed in HEK293 cells by scintillation counting. It is filed as cell-based. Background: Loss of bound radioactivity is the signal in a displacement assay; it reports binding, not function.
Test [5] addresses T2, Fatty-acid amide hydrolase 1 (Rattus norvegicus, UniProt P97612).
T2 sequence (P97612 whole entry): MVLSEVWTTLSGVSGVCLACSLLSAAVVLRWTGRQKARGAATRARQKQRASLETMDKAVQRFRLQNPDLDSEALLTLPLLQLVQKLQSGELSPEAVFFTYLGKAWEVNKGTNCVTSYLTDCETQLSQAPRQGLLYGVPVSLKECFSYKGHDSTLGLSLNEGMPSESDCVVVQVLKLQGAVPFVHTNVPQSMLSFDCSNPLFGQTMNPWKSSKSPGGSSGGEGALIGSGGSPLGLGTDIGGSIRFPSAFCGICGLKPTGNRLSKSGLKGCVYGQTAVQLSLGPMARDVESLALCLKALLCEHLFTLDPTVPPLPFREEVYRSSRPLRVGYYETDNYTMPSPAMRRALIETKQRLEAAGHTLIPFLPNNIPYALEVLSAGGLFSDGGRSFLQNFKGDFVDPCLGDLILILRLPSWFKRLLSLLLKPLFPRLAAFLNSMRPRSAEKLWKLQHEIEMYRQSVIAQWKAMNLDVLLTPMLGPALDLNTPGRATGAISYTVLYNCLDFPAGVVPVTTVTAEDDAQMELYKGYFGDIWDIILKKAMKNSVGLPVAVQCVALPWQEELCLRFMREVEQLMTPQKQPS
The test is described as follows: Inhibition of FAAH-mediated [14C]anandamide hydrolysis in rat brain membrane. Type of test: cell membranes. A digest of the protocol: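 The mixture was extracted with 2 volumes of CHCl3/CH3OH 1/1. [14C]ethanolamine in the aqueous phase was measured by scintillation counting.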

Test [6] is filed under the species Homo sapiens. The test is described as follows: Selectivity ratio of IC50 for human recombinant DAGLalpha over Ki for human recombinant CB1 receptor.
The species entered for test [7] is Homo sapiens. As to the kind of experiment: Selectivity ratio of IC50 for human recombinant DAGLalpha over Ki for human recombinant CB2 receptor.

One may read the IC50 as the midpoint of a concentration-inhibition curve. As a reminder, the Ki is a measure of affinity in units of concentration, obtained from inhibition or displacement.

Sequence of Cannabinoid receptor 2 (P34972 whole entry): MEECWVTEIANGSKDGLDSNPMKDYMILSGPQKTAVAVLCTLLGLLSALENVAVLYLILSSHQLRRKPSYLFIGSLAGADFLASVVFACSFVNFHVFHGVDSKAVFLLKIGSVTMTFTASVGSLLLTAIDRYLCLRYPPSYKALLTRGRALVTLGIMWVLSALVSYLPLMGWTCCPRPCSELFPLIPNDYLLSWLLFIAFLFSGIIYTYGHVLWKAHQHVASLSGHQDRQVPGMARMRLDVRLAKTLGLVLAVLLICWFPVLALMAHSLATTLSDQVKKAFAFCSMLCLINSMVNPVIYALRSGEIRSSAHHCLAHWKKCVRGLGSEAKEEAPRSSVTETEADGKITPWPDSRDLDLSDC
Sequence of Cannabinoid receptor 1 (P21554 whole entry): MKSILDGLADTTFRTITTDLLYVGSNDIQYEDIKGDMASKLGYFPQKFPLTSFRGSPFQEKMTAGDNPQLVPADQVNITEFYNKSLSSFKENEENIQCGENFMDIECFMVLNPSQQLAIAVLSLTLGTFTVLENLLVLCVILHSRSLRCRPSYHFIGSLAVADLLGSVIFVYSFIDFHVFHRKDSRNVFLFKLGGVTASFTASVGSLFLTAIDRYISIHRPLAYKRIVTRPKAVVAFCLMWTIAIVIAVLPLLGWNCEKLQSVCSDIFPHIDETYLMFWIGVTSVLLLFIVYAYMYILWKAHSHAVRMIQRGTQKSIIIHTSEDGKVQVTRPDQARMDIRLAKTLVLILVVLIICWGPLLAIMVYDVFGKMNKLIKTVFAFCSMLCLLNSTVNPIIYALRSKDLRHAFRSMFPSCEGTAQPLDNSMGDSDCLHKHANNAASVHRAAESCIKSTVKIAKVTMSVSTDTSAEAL

Consider `CCCCCCCCCCC[C@@H](C[C@@H]1OC(=O)[C@H]1CCCCCC)OC(=O)[C@H](C)NC=O`, for which the Ratio IC50 in test [1] and in test [3] was 23 each time. Also, the IC50 is 1 µM in test [2], 0.043 µM in test [4] and over 50 µM in test [5]. In addition, the Ki at Cannabinoid receptor 2 is over 10 µM; at Cannabinoid receptor 1, 3.1 µM. Moreover, the Ratio in the test listed under Homo sapiens [6] and in the test listed under Homo sapiens [7] was 23 throughout.
In the case of `CCCCCCCCCCC[C@@H](C[C@@H]1OC(=O)[C@H]1CCCCCC)OC(=O)[C@H](Cc1ccccc1)NC=O`, the IC50 in test [2] was over 10 µM; in test [4] it was 25 µM; in test [5] it was over 50 µM.
For `CCCCCCCCCCC[C@@H](C[C@@H]1OC(=O)[C@H]1CCCCCC)OC(=O)CCNC=O`, the IC50 in test [2] is 0.4 µM; in [4], 0.6 µM; in test [5] it was over 50 µM. Besides, the figures for the Ki at Cannabinoid receptor 2 and on Cannabinoid receptor 1 were 6.4 µM and 1.9 µM, respectively.
As for `CCCCCCCCCCC[C@@H](C[C@@H]1OC(=O)[C@H]1CCCCCC)OC(=O)[C@H](CC(C)C)NC(=O)OC(C)(C)C`, the figures for the IC50 in [2], in [4] and in test [5] were over 10 µM, over 25 µM and over 50 µM, respectively.
For `CCCCCCCCCCC[C@H](O)C[C@@H]1OC(=O)[C@H]1CCCCCC`, the IC50 is over 10 µM in test [2], 25 µM in test [4] and over 50 µM in test [5].
Turning to `CCCCCCCCCCC[C@@H](C[C@@H]1OC(=O)[C@H]1CCCCCC)OC(=O)[C@@H](NC=O)C(C)C`, the Ratio IC50 in test [1] and in test [3] was 23 in each case. For the same molecule, the IC50 was over 10 µM in test [2], 0.035 µM in test [4] and over 50 µM in test [5]. The inhibitory constant (Ki) is over 10 µM on Cannabinoid receptor 2 and 5.7 µM at Cannabinoid receptor 1. Further, the Ratio in the test filed under Homo sapiens [6] and in the test filed under Homo sapiens [7] was 23 each time.
On to `CCCCCCCCCCC[C@@H](C[C@@H]1OC(=O)[C@H]1CCCCCC)OC(=O)[C@H](Cc1ccccc1)NC(=O)OCc1ccccc1`, for which the IC50 is over 10 µM in test [2], over 25 µM in [4] and over 50 µM in test [5].
Consider `CCCCCCCCCCC[C@@H](C[C@@H]1OC(=O)[C@H]1CCCCCC)OC(=O)[C@@H](CC(C)C)NC=O`, for which the IC50 in test [2] is over 10 µM.
On to `CCCCCCCCCCC[C@@H](C[C@@H]1OC(=O)[C@H]1CCCCCC)OC(=O)CNC(C)=O`, for which the figures for the IC50 in test [2], in test [4] and in [5] were 1.7 µM, 0.8 µM and over 50 µM, respectively. The results for the Ki at Cannabinoid receptor 2 and on Cannabinoid receptor 1 were over 10 µM and 2.3 µM, respectively.
On to `CCCCCCCCCCC[C@@H](C[C@@H]1OC(=O)[C@H]1CCCCCC)OC(=O)[C@@H](N)CC(C)C`, for which the IC50 was over 10 µM in test [2], over 25 µM in [4] and over 50 µM in test [5].
As to `CCCCCCCCCCC[C@@H](C[C@@H]1OC(=O)[C@H]1CCCCCC)OC(=O)[C@@H](CC(C)C)NC(=O)OCc1ccccc1`, the IC50 in test [2] was over 10 µM; in [4], over 25 µM; in test [5], over 50 µM.
Consider `CCCCCCCCCCC[C@@H](C[C@@H]1OC(=O)[C@H]1CCCCCC)OC(=O)[C@@H](N)Cc1ccccc1`, for which the IC50 in test [2] was over 10 µM; in test [4], 25 µM; in [5], over 50 µM.
Regarding `CCCCCCCCCCC[C@@H](C[C@@H]1OC(=O)[C@H]1CCCCCC)OC(=O)[C@H](CC(C)C)NC(=O)OCc1ccccc1`, the IC50 in test [2] was over 10 µM; in [4] it was over 25 µM; in [5], over 50 µM.
On to `CCCCCCCCCCC[C@@H](C[C@@H]1OC(=O)[C@H]1CCCCCC)OC(=O)CNC(=O)OCc1ccccc1`, for which the IC50 in [2] was over 10 µM; in [4] it was over 25 µM; in [5], over 50 µM.
On to `CCCCCCCCCCC[C@@H](C[C@@H]1OC(=O)[C@H]1CCCCCC)OC(=O)CCC(C)C`, for which the IC50 in test [2] was over 10 µM; in [4], over 25 µM; in [5], 10.4 µM.
Consider `CCCCCCCCCCC[C@@H](C[C@@H]1OC(=O)[C@H]1CCCCCC)OC(=O)[C@@H]1CCCN1C=O`, for which the IC50 was over 10 µM in [2], 1.1 µM in test [4] and 3.4 µM in test [5]. Besides, the values for the Ki on Cannabinoid receptor 2 and at Cannabinoid receptor 1 were 7.4 µM and 1.7 µM, respectively.
